Measured values collected from several papers.
Lines come from different studies, so protocols differ. pIC50: −log10 of the molar value.
Observed: cell growth or viability

| SMILES | cell line | test | setting | endpoint | value |
| --- | --- | --- | --- | --- | --- |
| Cn1c(=O)c(NN=C2C(=O)Nc3ccccc32)nc2ccccc21 | ZR75 | – | 30 µM | inhibition | 52.1% |
| COc1ccc(C2=Nn3c(NN=C4C(=O)Nc5ccc(OC)cc54)nnc3SC2)cc1 | SR | SRB | 10 µM | inhibition | 36% |
| CN1C(=O)/C(=N\NC(=O)c2cc3ccccc3[nH]2)c2ccccc21 | ZR75 | – | 30 µM | inhibition | 73.1% |
| Cn1c(=O)c(NN=C2C(=O)Nc3ccc(Br)cc32)nc2ccccc21 | ZR75 | – | 30 µM | inhibition | 62.1% |
| Cc1ccc(C(CS(=O)(=O)c2ccccc2)=NN=C2N=C(c3ccc(Br)cc3)CS2)cc1 | WM 266-4 | MTT | 25 µM, 48 h | viability | 42.1% |
| Cc1ccc2c(c1)C(=NNc1nnc(Cc3ccccc3)c3ccccc13)C(=O)N2 | ZR75 | – | 30 µM | inhibition | 69.6% |
| O=C(N/N=C1\C(=O)N(c2ccccc2)c2ccccc21)c1cc2ccccc2[nH]1 | ZR75 | – | 30 µM | inhibition | 92.2% |
| COc1cccc(Oc2ccccc2NC(=O)CNC(=O)c2cccc3ccccc23)c1 | SR | SRB | 48 h | GI50 | 0.115 µM |
| O=C(Nc1ccc(OC(F)(F)F)cc1)Nc1cccc(C(=O)Nc2ccc3[nH]ncc3c2)c1 | KM12 | ATP luminescence | 72 h | pIC50 | 4.36 |
| COc1ccc2c(c1)/C(=N/NC(=O)c1cc3ccccc3[nH]1)C(=O)N2 | ZR75 | – | 30 µM | inhibition | 65.9% |
| CC(C)(C)c1nc(-c2cccc(NS(=O)(=O)c3c(F)cccc3F)c2F)c(-c2ccnc(N)n2)s1 | WM 266-4 | MTT | 100 µM, 48 h | viability | 38.1% |
| C=CC(=O)N1CCC[C@@H](n2nc(-c3ccc(Oc4ccccc4)cc3)c3c(N)ncnc32)C1 | KMS-12-BM | – | 48 h | GI50 | > 10 µM |
| C=CC(=O)N1CCC[C@@H](n2nc(-c3ccc(Oc4ccccc4)cc3)c3c(N)ncnc32)C1 | JeKo-1 | ATP luminescence | 72 h | GI50 | 20.1 µM |
| O=C(Nc1ccc(F)cc1)Nc1cccc(C(=O)Nc2ccc3[nH]ncc3c2)c1 | KM12 | ATP luminescence | 72 h | pIC50 | 4.39 |
| Cn1c(=O)c(NN=C2C(=O)Nc3ccc(Cl)cc32)nc2ccccc21 | ZR75 | – | 30 µM | inhibition | 29.8% |
| CNC(=O)c1cc(Oc2ccc(NC(=O)Nc3ccc(Cl)c(C(F)(F)F)c3)cc2)ccn1 | WM 266-4 | MTT | 100 µM, 48 h | viability | 33.9% |
| COc1ccc2c(c1)C(=NNc1nc(-c3ccc(OC)c(OC)c3)nc3ccccc13)C(=O)N2 | ZR75 | – | 30 µM | inhibition | 23.1% |
| Cc1ccc(C(CS(=O)(=O)c2ccccc2)=NNC2=NC(=O)C(=NNc3ccccc3)S2)cc1 | WM 266-4 | MTT | 100 µM, 48 h | viability | 35.7% |
| CN1C(=O)/C(=N\NC(=O)c2cc3ccccc3[nH]2)c2cc(F)ccc21 | ZR75 | – | 30 µM | inhibition | 78.8% |
| COc1ccc(-c2nc(NN=C3C(=O)Nc4ccc(F)cc43)c3ccccc3n2)cc1OC | ZR75 | – | 30 µM | inhibition | 26.5% |
| NC(=S)NN=C(CS(=O)(=O)c1ccccc1)c1ccc(F)cc1 | WM 266-4 | MTT | 100 µM, 48 h | viability | 24.4% |
| Cc1cc(C)n(C(=S)[S][Au][PH](CCCCCC[PH]([Au][S]C(=S)n2nc(C)cc2C)(c2ccccc2)c2ccccc2)(c2ccccc2)c2ccccc2)n1 | KM12 | – | – | GI50 | 0.386 µM |
| COc1ccc(-c2nc(NN=C3C(=O)Nc4ccc(Br)cc43)c3ccccc3n2)cc1OC | ZR75 | – | 10 µM | inhibition | 78.8% |
| O=C1Nc2ccc(F)cc2/C1=N/NC(=O)c1cc2ccccc2[nH]1 | ZR75 | – | 30 µM | inhibition | 40% |
| COc1ccc2c(c1)C(=NNc1nc3ccccc3n(C)c1=O)C(=O)N2 | ZR75 | – | 30 µM | inhibition | 76% |
| Cc1ccc(C(CS(=O)(=O)c2ccccc2)=NNc2nc(-c3ccc(OCCCCOc4ccc(-c5csc(NN=C(CS(=O)(=O)c6ccccc6)c6ccc(C)cc6)n5)cc4)cc3)cs2)cc1 | WM 266-4 | MTT | 25 µM, 48 h | viability | 48.8% |
| CN1CCN(c2ccc(C(=O)Nc3n[nH]c4ccc(Cc5cc(F)cc(F)c5)cc34)c(NC3CCOCC3)c2)CC1 | KM12 | ATP luminescence | 72 h | pIC50 | 4.63 |
| O=C1Nc2ccc(Br)cc2/C1=N/NC(=O)c1cc2ccccc2[nH]1 | ZR75 | – | 30 µM | inhibition | 58.9% |
